# Experimental data gathered from unrelated publications.
# Target: 1-phosphatidylinositol 3-phosphate 5-kinase (PIKFYVE, Homo sapiens, UniProt Q9Y2I7)
Structure (SMILES),test,setting,remaining binding
O=C(c1ccc(Nc2ncc(Cl)c(-c3ccc(Cl)s3)n2)cc1)N1CCC(N2CCCC2)CC1,"binding, competition with immobilised ligand",1 µM,32%
CS(=O)(=O)N1CCCC(NC(=O)[C@H](CCC2CCCCC2)NC(=O)c2ccc(CNc3ncnc4c3nnn4-c3ccccc3)cc2)C1 (stereo partly drawn),"cell-free assay, competition with immobilised ligand",0.1 µM,61%
COc1cnc(Nc2cccc(S(N)(=O)=O)c2)nc1N1CCN(c2ccccc2)C(=O)C1,"binding, competition with immobilised ligand",1 µM,100%
CC(C)CC(=O)N1CCc2nc(-c3ccc(Br)cc3)nc(N(C)Cc3ccccc3)c2C1,"cell-free assay, competition with immobilised ligand",0.1 µM,91%
CN(C)c1ncc(F)c(-c2cnn3ncccc23)n1,binding,1 µM,100%
FC(F)(F)Oc1cccc(-c2cnc3ccc(-c4ccncc4)nn23)c1,"cell-free assay, competition with immobilised ligand",5 µM,2.4%
COc1cc(-c2cn(C3CCc4c(F)cccc4N(CC(F)(F)F)C3=O)nn2)ccc1-n1cnc(C)c1 (stereo not drawn),"cell-free assay, competition with immobilised ligand",1 µM,100%
F[C@@H]1CCN(c2nccc(-c3cnn4ncccc34)n2)C1,binding,1 µM,82%
CSc1cccnc1N1CCN(Cc2nc3ccccc3[nH]2)CC1,"cell-free assay, competition with immobilised ligand",1 µM,100%
CN(C)c1nccc(-c2cnn3ncccc23)n1,binding,1 µM,100%
CN(c1ccnc(CNc2nc(Nc3ccc4c(c3)CC(=O)N4)ncc2C(F)(F)F)n1)S(C)(=O)=O,"cell-free assay, competition with immobilised ligand",1 µM,100%
C[C@H]1CCN(c2nccc(-c3cnn4ncccc34)n2)C1,binding,1 µM,100%
c1cncc(-c2cccc(Nc3nccc(NC4CCCCC4)n3)c2)c1,"binding, competition with immobilised ligand",10 µM,29%
CC1CCCN1c1nccc(-c2cnn3ncccc23)n1 (stereo not drawn),binding,1 µM,100%
O=C(NCCCN1CCOCC1)c1ccc(Nc2ncc(Cl)c(-c3ccc(Cl)s3)n2)cc1,"binding, competition with immobilised ligand",1 µM,53%
COc1cccc(CNC(=O)c2nc3scc(COCc4ccc(C(=O)O)cc4)c3c(=O)[nH]2)c1,"cell-free assay, competition with immobilised ligand",1 µM,100%
Cc1cnc(Nc2ccc(C(=O)N3CCC(N4CCCC4)CC3)cc2)nc1-c1cc2ccccc2s1,"binding, competition with immobilised ligand",1 µM,79%
O=C(Nc1c[nH]nc1C(=O)NC1CCNCC1)c1cc(F)cc(F)c1,"binding, competition with immobilised ligand",1 µM,86%
